How the values were obtained:
[1] = target: T1, Serotonin 3 (5-HT3) receptor (Rattus norvegicus, UniProt P35563+Q9JJ16); assay: Compound was evaluated for its binding affinity for 5-hydroxytryptamine 3 receptor by measuring displacement [3H]GR-65630 in rat cerebral cortex.; type: tissue-based
T1 sequence (P35563 whole entry): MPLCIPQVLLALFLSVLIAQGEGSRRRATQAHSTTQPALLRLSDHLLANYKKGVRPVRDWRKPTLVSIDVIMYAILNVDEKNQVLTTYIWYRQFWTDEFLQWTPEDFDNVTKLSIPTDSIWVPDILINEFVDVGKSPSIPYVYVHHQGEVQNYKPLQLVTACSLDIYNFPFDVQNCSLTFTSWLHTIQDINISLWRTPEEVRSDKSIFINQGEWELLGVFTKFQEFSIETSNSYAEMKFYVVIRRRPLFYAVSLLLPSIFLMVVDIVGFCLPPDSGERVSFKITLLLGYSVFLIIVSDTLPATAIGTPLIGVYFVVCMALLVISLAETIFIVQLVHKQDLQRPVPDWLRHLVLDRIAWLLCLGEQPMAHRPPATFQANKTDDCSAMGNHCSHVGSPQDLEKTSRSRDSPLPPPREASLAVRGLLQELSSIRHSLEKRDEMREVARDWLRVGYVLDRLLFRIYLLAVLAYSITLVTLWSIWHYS
T1 sequence (Q9JJ16 whole entry): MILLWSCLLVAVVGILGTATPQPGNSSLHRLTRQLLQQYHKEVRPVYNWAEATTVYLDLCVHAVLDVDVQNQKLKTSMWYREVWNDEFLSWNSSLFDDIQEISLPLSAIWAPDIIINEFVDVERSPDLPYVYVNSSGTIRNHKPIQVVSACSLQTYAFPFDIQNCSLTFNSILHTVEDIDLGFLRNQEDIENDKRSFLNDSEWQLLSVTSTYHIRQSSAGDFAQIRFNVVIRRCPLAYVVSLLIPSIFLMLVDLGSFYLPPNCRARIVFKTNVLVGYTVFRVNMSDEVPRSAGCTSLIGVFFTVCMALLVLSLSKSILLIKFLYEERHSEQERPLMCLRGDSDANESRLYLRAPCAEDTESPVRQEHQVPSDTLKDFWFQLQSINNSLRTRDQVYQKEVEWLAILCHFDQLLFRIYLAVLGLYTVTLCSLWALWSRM

[2] = target: Serotonin (5-HT) receptor; assay: Potency was evaluated on rabbit heart serotonergic receptors; parameters: species or system Oryctolagus cuniculus
[3] = target: T2, Muscarinic acetylcholine receptor M2 (Rattus norvegicus, UniProt P10980); assay: Compound was evaluated for its binding affinity for Muscarinic acetylcholine receptor M2 by measuring displacement of [3H]- NMS ligand from rat cardiac cells.
T2 sequence (P10980 whole entry): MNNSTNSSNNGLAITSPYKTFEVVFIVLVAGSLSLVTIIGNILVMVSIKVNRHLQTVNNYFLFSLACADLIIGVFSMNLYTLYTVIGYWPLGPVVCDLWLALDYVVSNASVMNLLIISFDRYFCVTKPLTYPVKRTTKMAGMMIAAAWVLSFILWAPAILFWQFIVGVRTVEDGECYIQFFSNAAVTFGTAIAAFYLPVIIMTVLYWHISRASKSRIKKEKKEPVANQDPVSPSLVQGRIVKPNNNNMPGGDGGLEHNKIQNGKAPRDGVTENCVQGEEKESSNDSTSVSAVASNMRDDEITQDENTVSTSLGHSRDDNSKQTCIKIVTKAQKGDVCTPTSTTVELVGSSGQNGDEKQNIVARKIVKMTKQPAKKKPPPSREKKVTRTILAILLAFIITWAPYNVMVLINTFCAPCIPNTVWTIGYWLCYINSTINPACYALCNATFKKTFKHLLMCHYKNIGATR
Method in brief: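 Adult rat cardiac cells homogenized 1:200 w/v in 50 mM sodium phosphate pH 7.4. Competition run with 0.2 nM [3H]NMS, 0.5 mg tissue and varying unlabeled ligand concentrations for 1 h at 37 °C. Bound separated by GF/C filtration. Atropine used for nonspecific binding.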

[4] = target: T3, Muscarinic acetylcholine receptor M1 (Rattus norvegicus, UniProt P08482); assay: Compound was evaluated for its binding affinity for Muscarinic acetylcholine receptor M1 by measuring displacement of [3H]- pirenzepine from rat hippocampus; type: tissue-based
T3 sequence (P08482 whole entry): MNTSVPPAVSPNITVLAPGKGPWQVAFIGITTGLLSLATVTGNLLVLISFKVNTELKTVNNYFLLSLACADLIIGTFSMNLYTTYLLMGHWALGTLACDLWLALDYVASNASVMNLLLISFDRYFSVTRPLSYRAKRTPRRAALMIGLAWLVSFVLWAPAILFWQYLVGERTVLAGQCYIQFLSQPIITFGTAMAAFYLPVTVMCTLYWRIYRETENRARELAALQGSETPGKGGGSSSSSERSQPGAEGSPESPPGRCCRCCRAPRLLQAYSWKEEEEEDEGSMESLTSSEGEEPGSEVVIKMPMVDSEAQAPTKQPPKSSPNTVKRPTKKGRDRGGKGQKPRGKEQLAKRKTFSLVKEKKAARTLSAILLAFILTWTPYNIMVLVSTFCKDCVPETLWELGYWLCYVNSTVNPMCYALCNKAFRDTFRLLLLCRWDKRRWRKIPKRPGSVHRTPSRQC
Method in brief: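 Adult rat hippocampus homogenized 1:200 w/v in 50 mM Na/K phosphate pH 7.4 with 1 mM EDTA and 0.1 mM PMSF. 0.5 mg tissue competed against [3H]pirenzepine (0.7-1 nM) for 2 h 30 min at 25 °C. Bound separated by filtration on 0.3% polyethylenimine-treated GF/C filters. Atropine defined nonspecific binding.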

[5] = target: T1, Serotonin 3 (5-HT3) receptor; assay: Compound was evaluated for its binding affinity for 5-hydroxytryptamine 3 receptor by measuring displacement of [3H]granisetron from rat cerebral cortex; type: tissue-based
Method in brief: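 Male Sprague-Dawley rat cerebral cortex homogenized in cold 50 mM HEPES pH 7.5, then washed three times by centrifugation (48000g, 4 °C); roughly 2.5 mg protein/mL. […] Filters were presoaked 2 h in 0.3% polyethylenimine. Nonspecific binding defined with 100 nM zacopride; bound counted by liquid scintillation.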

[6] = target: T1, Serotonin 3 (5-HT3) receptor; assay: Compound was evaluated for its binding affinity for 5-hydroxytryptamine 3 receptor by measuring displacement [3H]GR-65630 in rat cerebral cortex; type: tissue-based

Ki [3] [µM] | Ki [4] [µM] | IC50 [5] [µM] | Ki [6] [µM] | SMILES | other results
 |  |  |  | Cn1cc(-c2noc(C3CN4CCC3CC4)n2)c2ccccc21 (configuration not stated) | IC50 [1]: 0.0014 µM
 |  |  |  | O=C(OC1C2CC3CC1N2CC3=O)c1c[nH]c2ccccc12 (configuration not stated) | pA2 [2]: 9.8
80 | 62 | 0.036 |  | CN1CCN(c2cc(-c3ccccc3)cnn2)CC1 | 
116 | 13 | 0.37 |  | CN1CCN(c2nnc(-c3ccccc3)c3ccccc23)CC1 | 
71 | 15.6 | 0.425 |  | CN1CCN(c2ccc(-c3ccccc3)nn2)CC1 | 
 |  |  | 0.348 | CCN(CC)CCNC(=O)c1cc(Cl)c(N)cc1OC [METOCLOPRAMIDE] | 
 |  |  | 0.0032 | CN1[C@@H]2CC[C@H]1C[C@@H](OC(=O)c1c[nH]c3ccccc13)C2 [TROPISETRON] | 

SMILES | Ki [3] [µM] | Ki [4] [µM] | IC50 [5] [µM] | Ki [6] [µM] | other results
CN1CCN(c2nncc3ccccc23)CC1 | 38 | 10 | 0.01 |  | 
CN1[C@@H]2CC[C@H]1C[C@@H](OC(=O)c1cc(Cl)cc(Cl)c1)C2 [BEMESETRON] |  |  |  | 0.054 | 

From ChEMBL document CHEMBL1131455, “5-HT3 antagonists derived from aminopyridazine-type muscarinic M1 agonists” (J Med Chem, 1998)
